Rows were chosen to be rich in hits. Some 1.7% of all compounds tested hit in one or more screens of this group.
DNMT1 inh: DNMT1 (human) enzyme inhibition | P26358 | DNMT1 molecular beacon, Hinp1I cleavage, fluorescence | inhibition (reported as % activation of signal), % at 10 µM | 0.83% of 360,000 active | AID 588458; in the data active = inhibition above about 50%
SUMO1 PPI mod: SUMO1-SIM interaction modulation | P63165 | SUMO1 binding to a labelled peptide, TR-FRET, 1 h | inhibition, % at 20 µM | 0.33% of 360,000 active | AID 602429; in the data active = inhibition above about 37%
Target sequence (P63165 whole entry, looked up): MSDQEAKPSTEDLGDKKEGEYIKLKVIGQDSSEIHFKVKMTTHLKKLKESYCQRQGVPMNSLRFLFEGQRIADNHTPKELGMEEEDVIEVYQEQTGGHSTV
Scp-1 inhibitor: Scp-1 (human) phosphatase inhibition; 0.88% of 340,000 active; Recombinant Scp1, phosphopeptide, malachite green phosphate absorbance; inhibition, % at 20 µM; Q9GZU7;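 active = inhibition above about 50% at 20 µM, limit read from the data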
Target sequence (Q9GZU7 76-261 limits assumed): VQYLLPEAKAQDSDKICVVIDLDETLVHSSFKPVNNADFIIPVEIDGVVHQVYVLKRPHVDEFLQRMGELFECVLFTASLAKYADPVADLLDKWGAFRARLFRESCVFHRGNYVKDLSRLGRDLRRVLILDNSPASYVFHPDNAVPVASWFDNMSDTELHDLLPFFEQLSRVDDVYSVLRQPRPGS
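Test system: SCP-1 phosphatase catalytic domain, residues 76-261 | Compound dosing: One concentration, 20 µM, with 1.0% DMSO | Schedule: 45 min room-temperature reaction, 5 min colour, 30 min stabiliser | Detection: Absorbance at 630 nm | Read-out basis: % inhibition of SCP-1 phosphate liberation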
LMPTP inh: blocks human LMPTP phosphatase | P24666 | recombinant LMPTP-A, OMFP fluorogenic substrate, fluorescence intensity | inhibition, % at 20 µM | 0.22% of 360,000 active | AID 651560;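 active = compounds that cut the enzyme signal by at least half of the control window in the single-dose screen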
Target sequence (P24666 whole entry, looked up): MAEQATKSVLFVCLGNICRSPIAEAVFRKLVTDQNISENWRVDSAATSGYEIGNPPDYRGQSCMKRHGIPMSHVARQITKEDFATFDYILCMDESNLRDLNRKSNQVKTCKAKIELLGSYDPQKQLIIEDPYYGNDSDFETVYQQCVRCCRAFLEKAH
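material = LMPTP-A | quantity = 0.625 nM enzyme | reagent = OMFP substrate, 400 µM final | buffer or medium = Bis-Tris pH 6.0, DTT, detergent | detection = endpoint fluorescence intensity from OMFP dephosphorylation | dosing = single 20 µM dose | read-out basis = % inhibition relative to no-enzyme and uninhibited control wells | control set = no-enzyme and uninhibited controls | timing = 50 min at room temperature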
STEP inh: STEP (human) phosphatase inhibition; P54829; recombinant STEP, OMFP fluorogenic substrate, fluorescence; inhibition, % at 20 µM; 0.25% of 360,000 active; AID 588621;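 active = inhibition at 20 µM, scaled per plate between control wells, above about 37%, limit read from the data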
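Assay system: isolated STEP enzyme / Timing: 20 min at room temperature, dark / Doses: 20 µM, 1% DMSO / Technique: fluorescence intensity, excitation 480 nm, emission 540 nm / Reagent: fluorogenic phosphatase substrate OMFP at 25 µM final / Measure: percent inhibition scaled to no-enzyme and uninhibited-enzyme controls, plate-pattern corrected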
Scp1 confirm: Scp-1 (human) inhibition, single-dose confirmed; AID 540281; inhibition, % at 20 µM; 61% of 2,500 active; shares compounds with Scp-1 inhibitor; recombinant SCP-1 catalytic domain, phosphate release, malachite green absorbance
Scp-1 MG ctr: colorimetric interference in Scp-1 counter-screen; shares compounds with Scp-1 inhibitor; Colorimetric interference counterscreen, malachite green absorbance 630 nm; apparent inhibition (interference), % at 20 µM; 2,500 tested, under 10 active;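 note: compounds added after enzyme reaction finished so only phosphate colour detection is probed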
Scp1 DSF: validation of human Scp-1 inhibitors by thermal shift binding; Recombinant SCP1, Sypro Orange thermal shift Tm; AID 540329; shares compounds with Scp-1 inhibitor; 25% of 1,500 active; thermal shift relative to vanadate control, % at 40 µM;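 active = substances whose mean melting-temperature shift, as a percentage of the reference inhibitor's shift, reaches about 5.3%, limit read from the data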
Each line names hits and unclear results; the compound was inactive in the other large screens (follow-up assays come after a bar, where shown).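 Rule for the calls, unless noted: active = inhibition of at least 30% at 20 µM; inactive = the rest.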

CCN1/C(=C2\C(=O)N(c3ccccc3)N=C2C)C=Cc2cc(C)ccc21	Scp-1 inhibitor 58 | Scp1 confirm inactive | Scp-1 MG ctr inactive
COc1cc(CN2CCNC(=O)C2CC(=O)NCCCC2CCCC2)cc(OC)c1 (configuration not stated)	none
COc1cc2nc(NC(=O)c3ccco3)sc(=O)c2cc1OC	Scp-1 inhibitor 51 | Scp1 confirm 43 | Scp-1 MG ctr inactive | Scp1 DSF inactive
CCN(CC)c1ccc(C(=C2C=CC(=[N+](CC)CC)C=C2)c2ccccc2)cc1	none
Cc1cc(C(=O)Nc2ccccc2C(=O)O)ccc1NC(=O)COc1ccccc1Cl	Scp-1 inhibitor 80.0 | Scp1 confirm 51.9 | Scp-1 MG ctr inactive | Scp1 DSF 6.7
O=C1C(=O)c2ccccc2C(O)=C1c1ccccc1F	none
COc1cccc(N2[C@@H](CC(=O)O)c3cc(C(F)(F)F)ccc3S2(=O)=O)c1	Scp-1 inhibitor 104 | Scp1 confirm 69 | Scp-1 MG ctr inactive | Scp1 DSF inactive
O=C(Nc1ccc2oc(=O)ccc2c1)c1ccccc1[N+](=O)[O-]	none
O=C(O)c1ccccc1C(=O)NCC(O)COCC1CC=CCC1 (configuration not stated)	none
COc1cccc(C2c3c(-c4ccccc4)n[nH]c3C(=O)N2c2ccc(C(=O)O)cc2)c1 (configuration not stated)	Scp-1 inhibitor 53.2 | Scp1 confirm 51.6 | Scp-1 MG ctr inactive | Scp1 DSF 23.9
O=C(Nc1nnc(-c2ccc(Cl)s2)o1)C1CC1	Scp-1 inhibitor 56.5 | Scp1 confirm inactive | Scp-1 MG ctr inactive
O=C(Nc1nnc(SCc2c(Cl)cccc2Cl)s1)C1CC(=O)N(c2ccc3c(c2)OCCO3)C1 (configuration not stated)	Scp-1 inhibitor 67.1 | Scp1 confirm 66.0 | Scp-1 MG ctr inactive | Scp1 DSF inactive
CCOc1ccc(/C=C2\SC(=S)N(CCC(=O)Nc3ccc(C(=O)O)cc3)C2=O)cc1	DNMT1 inh 62.3, Scp-1 inhibitor 87.7, LMPTP inh 66.5, STEP inh 45.1 | Scp1 confirm 60.1 | Scp-1 MG ctr inactive | Scp1 DSF inactive
Cc1cc(C)c2c(=N)c3ccccc3n(CCCCCCCCn3c4ccccc4c(=N)c4c(C)cc(C)nc43)c2n1	SUMO1 PPI mod 95, Scp-1 inhibitor 59, LMPTP inh 87 | Scp1 confirm inactive | Scp-1 MG ctr inactive
CC(=O)NC(=S)Nc1ccc(NC(=S)NC(=O)/C=C/c2ccco2)cc1	none
Cn1c(SCc2cc(=O)n3cc(Br)ccc3n2)nnc1C1COc2ccccc2O1 (configuration not stated)	Scp-1 inhibitor 61 | Scp1 confirm 41 | Scp-1 MG ctr inactive | Scp1 DSF inactive
CCOc1cc2[nH]c(=S)n(Cc3ccc(C(=O)NCCCN(CC)CC)cc3)c(=O)c2cc1OCC	Scp-1 inhibitor 59 | Scp1 confirm inactive | Scp-1 MG ctr inactive
C=CCn1cnc2c(c1=O)c1nc3ccccc3nc1n2/N=C/c1cccc(OC)c1OC	Scp-1 inhibitor 96 | Scp1 confirm 62 | Scp-1 MG ctr inactive | Scp1 DSF inactive
Cc1cccc(C)c1NC(=O)CN1C(=O)S/C(=C\c2cccn2-c2cccc(C(=O)O)c2)C1=O	Scp-1 inhibitor 57.8 | Scp1 confirm 81.0 | Scp-1 MG ctr inactive | Scp1 DSF 6.6
COc1cc(/C=C/C(=O)OCC(=O)NC(=O)C2COc3ccccc3O2)ccc1OC(F)F (configuration not stated)	none
CC1=NN(c2ccccc2)C(=O)/C1=C/C=C/c1ccccc1	none
O=C(CSc1nc2sc3c(c2c(=O)n1-c1ccccc1)CCCC3)N/N=C/c1ccccc1C(=O)O	Scp-1 inhibitor 78.4, STEP inh 76.2 | Scp1 confirm 48.9 | Scp-1 MG ctr inactive | Scp1 DSF inactive
Cn1c(SCC(=O)Nc2ccccc2)nc(O)cc1=O	none | Scp1 confirm inactive | Scp-1 MG ctr inactive
C[C@H](CO)N1C[C@H](C)[C@@H](CN(C)Cc2ccncc2)Oc2c(NC(=O)c3ccncc3)cccc2C1=O	none
Cc1cccn2c(=O)c3cc(C(=O)NC4CCCC4)n(C)c3nc12	Scp-1 inhibitor 67.6 | Scp1 confirm inactive | Scp-1 MG ctr inactive
O=C(C[C@@H]1C/C=C\C[C@@H](NC(=O)OCC2c3ccccc3-c3ccccc32)C(=O)OCCNC1=O)N[C@@H](CO)Cc1ccccc1	none
Cc1ccc(SCC(=O)Nc2ccc(-c3nnc(-c4ccco4)o3)cc2)cc1	Scp-1 inhibitor 70.1 | Scp1 confirm 77.0 | Scp-1 MG ctr inactive | Scp1 DSF inactive
Cc1ccc(-c2nc3ccc(C(=O)O)cc3nc2-c2ccc(C)cc2)cc1	Scp-1 inhibitor 61 | Scp1 confirm inactive | Scp-1 MG ctr inactive
COc1cc([N+](=O)[O-])ccc1NC(=O)CSc1ccccn1	none (no result: Scp-1 inhibitor)
CC(=O)Nc1ccc(NC(=O)CSc2ccc(-c3ccco3)nn2)cc1	Scp-1 inhibitor 51.0 | Scp1 confirm inactive | Scp-1 MG ctr inactive
N#C/C(=C/c1ccc(OCc2ccc(C(=O)O)cc2)cc1)C(=O)Nc1ccccc1	Scp-1 inhibitor 70.6 | Scp1 confirm 82.4 | Scp-1 MG ctr inactive | Scp1 DSF inactive
COc1ccc(NC(=O)c2ccc3nc(C)c(N(C)C(=O)CCc4ccccc4)n3c2)cc1OC	none (no result: Scp-1 inhibitor)
Cc1ccc2nc(Cl)c(C3CC(c4cccs4)=NN3C(=O)CCCC(=O)O)cc2c1 (configuration not stated)	Scp-1 inhibitor 96.1 | Scp1 confirm 85.0 | Scp-1 MG ctr inactive | Scp1 DSF inactive
CCOC(=O)CN1C(=O)S/C(=C\c2ccc(-c3cccc(C(=O)O)c3C)o2)C1=O	none
COc1ccc(CCNC(=O)CSc2nc(=O)n3cccc(C)c3n2)cc1OC	none
Cc1ccc(NC(=S)N2CCN(S(C)(=O)=O)CC2)cc1C	none
COc1ccc(S(=O)(=O)NCCN2CCOCC2)c(C)c1C	Scp-1 inhibitor 81 | Scp1 confirm inactive | Scp-1 MG ctr inactive
Cc1ccc(OCC(=O)Nc2sc3c(c2C#N)CC(C)(C)NC3(C)C)cc1	none
Cc1c(P(=O)(c2ccccc2)c2ccccc2)c2ccccc2n1C	none (no result: Scp-1 inhibitor)
CC(Sc1nc2ccc(Br)cc2[nH]1)C(=O)O (configuration not stated)	none
CC1CCc2c(sc(NC(=O)c3ccc(Cn4cc([N+](=O)[O-])cn4)o3)c2C#N)C1 (configuration not stated)	Scp-1 inhibitor 71.3 | Scp1 confirm 61.0 | Scp-1 MG ctr inactive | Scp1 DSF 6.4
O=C(Nc1ccnc(=O)[nH]1)c1sc2ccccc2c1Cl	Scp-1 inhibitor 98.2 | Scp1 confirm 66.6 | Scp-1 MG ctr inactive | Scp1 DSF inactive
O=C(CCCN1C(=O)/C(=C\c2ccccc2)SC1=S)Nc1ccc(C(=O)O)cc1	none
